Drawing on ChEMBL document CHEMBL1687796, “Synthesis and spectrum of the neoglycoside ACHN-490” (2010), this text covers MIC, MIC50 and MIC90 for two compounds.

Test [1] deals with Escherichia coli. The test is described as follows: Antibacterial activity against aminoglycoside-resistant Escherichia coli expressing AAC(3)-4 by broth microdilution method. Type of test: functional. An outline of the steps: (§1)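 Clinical aminoglycoside-resistant isolates were each carrying a single aminoglycoside-modifying enzyme. […] MICs were determined by CLSI broth microdilution.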

For test [2], the system named is Pseudomonas aeruginosa. The test is described as follows: Antibacterial activity against Pseudomonas aeruginosa expressing AAC(6')-2 by broth microdilution method. It is filed as functional.
Test [3] relates to Acinetobacter baumannii. The test is described as follows: Antibacterial activity against aminoglycoside-resistant Acinetobacter baumannii expressing […] by broth microdilution method. Type of test: functional. An outline of the steps: as §1
A further test deals with Enterobacter cloacae. In words: Antibacterial activity against aminoglycoside-resistant Enterobacter cloacae expressing AAC(3)-2 by broth microdilution method. It is filed as functional. Put shortly:
as §1

The subject of test [4] is Acinetobacter baumannii. The test is described as follows: Antibacterial activity against Acinetobacter baumannii ATCC 19606 by broth microdilution method. It is filed as functional. The conditions noted are these: ATCC 19606 = CIP 70.34 = JCM 6841. Put shortly:
(§2)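 MICs were measured by broth microdilution following CLSI guidance. The strains formed a 25-strain screening panel with diverse aminoglycoside resistance mechanisms. The panel included Gram-negative and S. aureus strains carrying key aminoglycoside-modifying enzymes, strains with altered permeability or efflux, and an armA ribosomal methyltransferase strain.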

Test [5] deals with Pseudomonas aeruginosa. The test is described as follows: Antibacterial activity against Pseudomonas aeruginosa expressing mexXY operon by broth microdilution method. Type of test: functional. Put shortly:
as §2

Another test has as its system Klebsiella pneumoniae. In words: Antibacterial activity against aminoglycoside-resistant Klebsiella pneumoniae expressing AAC(3)-2 by broth microdilution method. Type of test: functional. Put shortly:
as §1

Test [6] concerns Pseudomonas aeruginosa. In words: Antibacterial activity against efflux pump deficient Pseudomonas aeruginosa by broth microdilution method. Type of test: functional.
Test [7] has as its system Escherichia coli. In words: Antibacterial activity against aminoglycoside-resistant Escherichia coli expressing ANT(6')-1 by broth microdilution method. Type of test: functional. Put shortly:
as §1

Another test relates to Providencia stuartii. In words: Antibacterial activity against aminoglycoside-resistant Providencia stuartii expressing AAC(2')-1 by broth microdilution method.
The subject of the next test is Klebsiella sp. In words: Antibacterial activity against Klebsiella spp. by broth microdilution method. It is filed as functional. Put shortly:
(§3)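 MICs were determined by CLSI broth microdilution against clinical isolate panels that included aminoglycoside-resistant isolates. […] MIC90 was derived per group and not calculated when n was <10. Imipenem, ceftobiprole, ciprofloxacin and tigecycline MICs were also determined for the resistant isolates.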

The next test concerns Serratia marcescens. In words: Antibacterial activity against aminoglycoside-resistant Serratia marcescens expressing AAC(6')-1 by broth microdilution method. It is filed as functional. An outline of the steps: as §1
Test [8] relates to Acinetobacter baumannii. In words: Antibacterial activity against aminoglycoside-susceptible Acinetobacter baumannii by broth microdilution method. It is filed as functional.
Test [9] concerns Staphylococcus aureus. In words: Antibacterial activity against aminoglycoside-resistant Staphylococcus aureus expressing APH(2'') + AAC(6')-1 by broth microdilution method. It is filed as functional. Put shortly:
as §1

For test [10], the system named is Escherichia coli. In words: Antibacterial activity against aminoglycoside-resistant Escherichia coli expressing AAC(3)-2 by broth microdilution method.
The subject of test [11] is Escherichia coli. The test is described as follows: Antibacterial activity against aminoglycoside-resistant Escherichia coli expressing AAC(3)-IVa by broth microdilution method.
The next test deals with Citrobacter freundii. The test is described as follows: Antibacterial activity against aminoglycoside-resistant Citrobacter freundii expressing AAC(3)-2 by broth microdilution method. Type of test: functional. An outline of the steps:
as §1

Test [12] deals with Staphylococcus aureus. In words: Antibacterial activity against aminoglycoside-resistant Staphylococcus aureus expressing ANT(4',4'')-2 by broth microdilution method. It is filed as functional. An outline of the steps:
as §1

Test [13] concerns Escherichia coli. The test is described as follows: Antibacterial activity against aminoglycoside-resistant Escherichia coli expressing armA methylase by broth microdilution method. Type of test: functional. An outline of the steps:
as §2

Another test deals with Enterobacter sp. The test is described as follows: Antibacterial activity against Enterobacter spp. by broth microdilution method. It is filed as functional. An outline of the steps:
as §3

The test system of test [14] is Acinetobacter baumannii. The test is described as follows: Antibacterial activity against aminoglycoside-resistant Acinetobacter baumannii expressing APH(3')-6 by broth microdilution method. Type of test: functional. An outline of the steps:
as §1

Test [15] deals with Escherichia coli. The test is described as follows: Antibacterial activity against aminoglycoside-resistant Escherichia coli expressing ANT(3)-2 by broth microdilution method. Type of test: functional. Put shortly:
as §1

Values after ≈ are worked out from the molar mass of the structure shown.

Take `NCC[C@H](O)C(=O)N[C@@H]1C[C@H](N)[C@@H](O[C@H]2O[C@H](CN)[C@@H](O)[C@H](O)[C@H]2O)[C@H](O)[C@H]1O[C@H]1O[C@H](CO)[C@@H](O)[C@H](N)[C@H]1O` [AMIKACIN]: the MIC in the test with Escherichia coli [1] stood at 2 µg/mL (≈ 3.42 µM); in the test with Pseudomonas aeruginosa [2], 4 µg/mL (≈ 6.83 µM); against Acinetobacter baumannii [3], 4 µg/mL (≈ 6.83 µM); against Enterobacter cloacae, 4 µg/mL (≈ 6.83 µM); in the test with Acinetobacter baumannii [4] it was 16 µg/mL (≈ 27.3 µM); against Pseudomonas aeruginosa [5], 4 µg/mL (≈ 6.83 µM). Also, the MIC against Klebsiella pneumoniae came out at 4 µg/mL (≈ 6.83 µM); in the test with Pseudomonas aeruginosa [6] it was 0.5 µg/mL (≈ 0.854 µM); in the test on Escherichia coli [7], 32 µg/mL (≈ 54.6 µM); with Providencia stuartii, 8 µg/mL (≈ 13.7 µM); against Serratia marcescens it was 30 µg/mL (≈ 51.2 µM); in the test with Acinetobacter baumannii [8], 2 µg/mL (≈ 3.42 µM). Also, the MIC in the test on Staphylococcus aureus [9] was 18 µg/mL; against Escherichia coli [10] it was 4 µg/mL (≈ 6.83 µM); against Escherichia coli [11], 4 µg/mL (≈ 6.83 µM); in the test on Citrobacter freundii, 4 µg/mL (≈ 6.83 µM); with Staphylococcus aureus [12] it was 13 µg/mL (≈ 22.2 µM); in the test on Escherichia coli [13], above 64 µg/mL. Besides, the MIC in the test on Acinetobacter baumannii [14] is above 64 µg/mL. The MIC50 in the test on Klebsiella sp. is 32 µg/mL (≈ 54.6 µM); against Enterobacter sp. it was 8 µg/mL (≈ 13.7 µM). Moreover, the MIC90 in the test on Klebsiella sp. is above 64 µg/mL; against Enterobacter sp. it was 64 µg/mL (≈ 109 µM).

Turning to `CN[C@@H]1[C@@H](O)[C@@H](O[C@@H]2[C@@H](O)[C@H](O[C@H]3OC(CNCCO)=CC[C@H]3N)[C@@H](N)C[C@H]2NC(=O)[C@@H](O)CCN)OC[C@]1(C)O` [PLAZOMICIN], the MIC came out at 1 µg/mL (≈ 1.69 µM) against Escherichia coli [1]; 2 µg/mL (≈ 3.37 µM) with Pseudomonas aeruginosa [2]; 4 µg/mL (≈ 6.75 µM) with Acinetobacter baumannii [3]; 1 µg/mL (≈ 1.69 µM) with Enterobacter cloacae; 8 µg/mL (≈ 13.5 µM) with Acinetobacter baumannii [4]; 8 µg/mL (≈ 13.5 µM) against Pseudomonas aeruginosa [5]. Besides, the MIC in the test with Klebsiella pneumoniae was 1 µg/mL (≈ 1.69 µM); in the test on Pseudomonas aeruginosa [6] it was 0.125 µg/mL (≈ 0.211 µM); against Escherichia coli [7], 0.25 µg/mL (≈ 0.422 µM); against Providencia stuartii, above 64 µg/mL; against Serratia marcescens, 1 µg/mL (≈ 1.69 µM); against Acinetobacter baumannii [8], 4 µg/mL (≈ 6.75 µM). In addition, the MIC was 1 µg/mL with Staphylococcus aureus [9]; 1 µg/mL (≈ 1.69 µM) against Escherichia coli [11]; 2 µg/mL (≈ 3.37 µM) against Escherichia coli [15]; 1 µg/mL (≈ 1.69 µM) with Citrobacter freundii; 1 µg/mL (≈ 1.69 µM) against Staphylococcus aureus [12]; above 64 µg/mL in the test with Escherichia coli [13]. The same compound displayed an MIC against Acinetobacter baumannii [14] of 3 µg/mL (≈ 5.06 µM). The MIC50 against Klebsiella sp. and with Enterobacter sp. was 0.5 µg/mL (≈ 0.844 µM) each time. Further, the MIC90 in the test with Klebsiella sp. and in the test with Enterobacter sp. was 1 µg/mL (≈ 1.69 µM) in each case.
